Test results reported in paper PMC7941583 (Cancer Reports, 2020).
The star is where a group is joined. Cbz = O=C(OCc1ccccc1)*; CH2F = FC*

Assays:
LNCaP cells [1] = assay: TUNEL assay of apoptosis; assay type: cell-based, human; conditions: for proportion of apoptotic cells (TUNEL): 10^−6 M, 60 hours post‐treatment
In short: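 Serum-free adapted LNCaP cells (5 × 10^5 per 75 cm2 flask) were treated with 10−6 M test compound or vehicle over a time course. Z-VAD-FMK (50 μM) was added 1 h before compound where indicated. Adherent plus floating cells were cytospun and stained by TdT fluorescein in situ labelling. Positive cells were counted per 500 cells in five fields, on three slides per sample; results are % apoptotic cells.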

DU145 cells [2] = assay: Cell growth; assay type: cell-based, human
PC‐3 cells [3] = assay: Cell growth; assay type: cell-based, human
LNCaP cells [4] = assay: Cell growth; assay type: cell-based, human
LNCaP cells [5] = assay: Adipogenic differentiation; assay type: cell-based, human
LNCaP cells [6] = assay: Cell cycle analysis; assay type: cell-based, human; conditions: 10^−6 M; for proportion of cells sub‐G0/G1: 48‐hour timepoint
In short: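 Serum-free adapted LNCaP cells treated with test compound over a time course to 48 h. Harvested cells stained with propidium iodide and analysed by flow cytometry. Phases were assigned by DNA content: 2n is G1, 4n is G2/M, and between 2n and 4n is S. Cells below 2n (sub-G1) were scored as apoptotic. Results are percentages of cells per phase.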

LNCaP cells [7] = assay: Colony forming efficiency, LNCaP; assay type: cell-based, human; conditions: Figure 4A
In short: (§1)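 Serum-free adapted cells were trypsinized (0.25% trypsin in PBS, 5 min, 37°C) into single-cell suspensions; suspensions under 90% trypan-blue-viable were discarded. 1000 cells per 65-mm dish were grown 21 days at 37°C, 5% CO2, in RPMI 1640 plus ITS+1 with test compound, refreshed every 5 days. Colonies were fixed in 1% formaldehyde and stained with methylene blue. CFE = colonies/cells inoculated × 100.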

LNCaP cells [8] = conditions: previous data; cited from earlier work
RARβ = biological target: T1, RARβ (Homo sapiens, UniProt P10826); conditions: binding affinities of synthetic retinoids; cited from earlier work
T1 sequence (P10826 183-417 limits assumed): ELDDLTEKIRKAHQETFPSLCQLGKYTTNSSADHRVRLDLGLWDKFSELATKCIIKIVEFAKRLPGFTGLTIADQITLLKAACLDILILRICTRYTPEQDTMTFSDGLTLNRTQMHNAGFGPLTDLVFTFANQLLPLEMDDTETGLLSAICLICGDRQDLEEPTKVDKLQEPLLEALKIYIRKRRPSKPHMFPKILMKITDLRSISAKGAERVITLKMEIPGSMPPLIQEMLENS

DU145 cells [9] = assay: Colony forming efficiency, DU145; assay type: cell-based, human; conditions: DU145, Figure 4A
In short: as §1

RARα = biological target: T2, RARα (Homo sapiens, UniProt P10276); conditions: binding affinities of synthetic retinoids; cited from earlier work
T2 sequence (P10276 183-417 limits assumed): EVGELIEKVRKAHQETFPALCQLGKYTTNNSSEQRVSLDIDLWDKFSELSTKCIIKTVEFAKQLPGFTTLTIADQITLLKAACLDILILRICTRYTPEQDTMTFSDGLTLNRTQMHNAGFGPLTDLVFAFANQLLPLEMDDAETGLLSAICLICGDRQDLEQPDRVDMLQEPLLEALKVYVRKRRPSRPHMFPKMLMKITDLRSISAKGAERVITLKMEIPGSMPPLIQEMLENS

RARγ = biological target: T3, RARγ (Homo sapiens, UniProt P13631); conditions: binding affinities of synthetic retinoids; cited from earlier work
T3 sequence (P13631 185-419 limits assumed): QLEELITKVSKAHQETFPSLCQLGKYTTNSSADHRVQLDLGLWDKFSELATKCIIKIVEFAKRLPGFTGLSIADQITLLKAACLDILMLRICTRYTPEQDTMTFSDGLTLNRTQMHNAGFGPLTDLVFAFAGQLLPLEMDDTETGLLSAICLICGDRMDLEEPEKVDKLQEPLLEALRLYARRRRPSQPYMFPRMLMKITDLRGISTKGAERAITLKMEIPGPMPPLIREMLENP

PC‐3 cells [10] = assay: Colony forming efficiency, PC‐3; assay type: cell-based, human; conditions: PC‐3, Figure 4A
In short: as §1

PC‐3 cells [11] = assay: Metabolic activity; assay type: cell-based, human; conditions: PC‐3, concentrations of 10^−6 M and above
In short: (§2)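 Serum-free adapted LNCaP, PC-3, DU145 or RWPE-1 cells were seeded at 400 cells/well in RPMI-1640 plus ITS+1. Test compound was added at seeding and again at day 2 by medium change. Viability was read at day 5 as intracellular ATP by luminescence (ViaLight HS). Results are % viable cells relative to vehicle control; at least three experiments in triplicate, mean ± SD.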

LNCaP cells [12] = assay: Agarose gel electrophoresis of DNA; assay type: cell-based, human; conditions: time course
RWPE‐1 cells = assay: Metabolic activity; assay type: cell-based, human; conditions: non‐tumorigenic RWPE‐1 compared with PC cell lines
In short: as §2

DU145 cells [13] = assay: Metabolic activity; assay type: cell-based, human; conditions: DU145, concentrations of 10^−6 M and above
In short: as §2

caspase‐9 = assay: Fluorometric caspase‐9 activity in LNCaP lysates; assay type: cell-based, human; conditions: 10^−6 M
In short: (§3)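 Serum-free adapted LNCaP cells were treated with 10−6 M test compound, with pan-caspase inhibitor and etoposide arms as indicated. Lysate was mixed with an equal volume of 20 mM HEPES pH 7.5, 10% glycerol, 2 mM DTT containing 50 μM substrate: DEVD-AFC (caspase-3), IETD-AFC (caspase-8) or LEHD-AFC (caspase-9). Background wells lacked lysate. Fluorescence was read at 400 nm excitation/508 nm emission, expressed as fold over control.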

LNCaP cells [14] = assay: Metabolic activity; assay type: cell-based, human; conditions: concentrations of 10^−6 M and above
In short: as §2

caspase‐3 = assay: Fluorometric caspase‐3 activity in LNCaP lysates; assay type: cell-based, human; conditions: 10^−6 M
In short: as §3

caspase‐8 = assay: Fluorometric caspase‐8 activity in LNCaP lysates; assay type: cell-based, human; conditions: 10^−6 M
In short: as §3

Row | Compound | colony forming efficiency (CFE), antagonists (LNCaP cells [7]) | proportion of apoptotic cells (TUNEL) (LNCaP cells [1]) | ED50 RARβ (RARβ) | colony forming efficiency (CFE), antagonists (DU145 cells [9]) | ED50 RARα (RARα) | ED50 RARγ (RARγ) | colony forming efficiency (CFE), antagonists (PC‐3 cells [10]) | other results
1 | Cbz-Val-Ala-Asp-CH2F [reference compound] |  |  |  |  |  |  |  | effect of pre‐treatment on AGN205728‐induced apoptosis (TUNEL) (LNCaP cells [1]; Z‐VAD‐FMK 5 × 10^−5 M, AGN205728 10^−6 M): failed to diminish induction of apoptosis by AGN205728
2 | CC1=C(/C=C/C(C)=C/C=C/C(C)=C/C(=O)O)C(C)(C)CCC1 [ATRA, All‐trans‐retinoic acid] |  |  |  |  |  |  |  | effect on cell growth (DU145 cells [2]; DU145, 10^−8 M and above): progressively diminished cell growth; increase in cell numbers (DU145 cells [2]; DU145, 5 days, 10^−11‐10^−9 M): up to 1.5 fold; effect on cell growth (PC‐3 cells [3]; PC‐3, 10^−8 M and above): progressively diminished cell growth; increase in cell numbers (PC‐3 cells [3]; PC‐3, 5 days, 10^−11‐10^−9 M): up to 1.5 fold; effect on cell growth (LNCaP cells [4]; 10^−8 M and above): progressively diminished cell growth; increase in cell numbers (LNCaP cells [4]; 5 days, 10^−11‐10^−9 M): up to 1.5 fold
3 | O=C(Nc1ccccc1)c1cc([N+](=O)[O-])ccc1Cl [GW9662] |  |  |  |  |  |  |  | inhibition of accumulation of lipid droplets (LNCaP cells [5]; differentiation medium, day 14, AGN205327 10^−7 M, GW9662 10^−5 M): of a similar order
4 | CCc1ccc(C2=CC(C)(C)Sc3ccc(C#Cc4ccc(C(=O)O)cc4)cc32)cc1 [AGN194310, 4‐[[4‐(4‐Ethylphenyl)‐2,2‐dimethyl‐(2H)‐thiochromen‐6‐yl]‐ethynyl]‐benzoic acid] | diminished the CFE | 35% | 5 nM | diminished the CFE | 4.3 nM | 2 nM | diminished the CFE | proportion of cells in G1 phase (LNCaP cells [6]): gradually increased; proportion of cells in S‐phase (LNCaP cells [6]): fall; proportion of cells sub‐G0/G1 (LNCaP cells [6]): ~60%; colony formation (LNCaP cells [8]): inhibited colony formation
5 | CC1(C)CCC(C)(C)c2c1cc(C(=O)Nc1cc(F)c(C(=O)O)c(F)c1)c(O)c2Cl [AGN195183, 4‐(4‐Chloro‐3‐hydroxy‐5,5,8,8‐tetramethyl‐5,6,7,8‐tetrahydronaphthalene‐2‐carboxamido)‐2,6‐difluorobenzoic acid] |  |  | >5000 nM |  | 20.1 nM | >5000 nM |  | 
6 | CCOc1c(Br)cc(C(=O)Nc2ccc(C(=O)O)cc2)cc1C(=O)c1ccc(C)cc1 [AGN196996, 4‐(3‐Bromo‐4‐ethoxy‐5‐(4‐methylbenzoyl)benzamido)benzoic acid] | neither ATRA, nor the RARα‐selective antagonist AGN196996 (Figure 1, S1C, S1F and Table 1) proved as effective AGN205728 or AGN194310 | little evidence of induction of apoptosis | 4036 nM | neither ATRA, nor the RARα‐selective antagonist AGN196996 (Figure 1, S1C, S1F and Table 1) proved as effective AGN205728 or AGN194310 | 3.9 nM | >10 000 nM | neither ATRA, nor the RARα‐selective antagonist AGN196996 (Figure 1, S1C, S1F and Table 1) proved as effective AGN205728 or AGN194310 | effect of co‐treatment on AGN195183‐mediated growth inhibition (LNCaP cells [4]; 4 days, AGN196996 10^−8 M with AGN195183 10^−8 M): abolished AGN195183‐mediated growth inhibition; effect of co‐treatment with ATRA on proliferation (LNCaP cells [4]; 4 days, AGN196996 10^−8 M with ATRA 10^−8 M): promoted proliferation of LNCaP cells
7 | Cc1ccc(C2=CCC(C)(C)c3cc(C(/C=C/c4ccc(C(=O)O)cc4)=N/O)ccc32)cc1 [AGN205728, 4‐[(E,3E)‐3‐[8,8‐Dimethyl‐5‐(4‐methylphenyl)‐7H‐naphthalen‐2‐yl]‐3‐hydroxyiminoprop‐1‐enyl]benzoic acid] | diminished the CFE | 40% | 4248 nM | diminished the CFE | 2400.0 nM | 3 nM | diminished the CFE | proportion of cells in G1 phase (LNCaP cells [6]): gradually increased; proportion of cells in S‐phase (LNCaP cells [6]): fall; proportion of cells sub‐G0/G1 (LNCaP cells [6]): ~40%; metabolic activity (PC‐3 cells [11]): abolishing metabolic activity; DNA fragmentation pattern (LNCaP cells [12]): discrete laddering pattern that is typical of cells undergoing apoptosis; response of metabolic activity (RWPE‐1 cells): significantly diminished response; metabolic activity (DU145 cells [13]): abolishing metabolic activity; activation of caspase‐9 (caspase‐9): failed to activate; metabolic activity (LNCaP cells [14]): abolishing metabolic activity; activation of caspase‐3 (caspase‐3): failed to activate; activation of caspase‐8 (caspase‐8): failed to activate
8 | CC1(C)CCC(C)(C)c2cc(/C(=N\O)c3cc4cc(C(=O)O)ccc4[nH]3)ccc21 [AGN205327, 2‐[(E)‐N‐Hydroxy‐C‐(5,5,8,8‐tetramethyl‐6,7‐dihydronaphthalen‐2‐yl)carbonimidoyl]‐1H‐indole‐5‐carboxylic acid] |  |  | 734 nM |  | 3766.0 nM | 32 nM |  | effect on ciglitazone‐induced adipogenesis (LNCaP cells [5]; AGN205327 added later than 48 hours post‐induction): failed to have any effect; inhibition of ciglitazone‐induced adipogenic differentiation (LNCaP cells [5]; ciglitazone (10^−7 M), AGN205327 10^−7 M given between 48 hours pre‐ and post‐addition of ciglitazone): ≤ 70%
